ChEMBL document CHEMBL1144439, “A novel class of in vivo active anticancer agents: achiral seco-amino- and seco-hydroxycyclopropylbenz[e]indolone (seco-CBI) analogues of the duocarmycins and CC-1065” (J Med Chem, 2005)
One block for each molecule: values may come before it.

How the values were obtained:
L1210 = assay: The concentration required for inhibiting the growth of the murine L1210 leukemia cells by 50%; assay type: functional, cell-based; details: Mus musculus
Procedure, shortened: (§1)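 MTT growth inhibition in murine lines grown in DMEM with 10% FBS, HEPES, glutamine, pen/strep at 37 °C, 5% CO2. Seeded 80 000 cells/well, continuous drug exposure (DMSO stock diluted in DMEM) for 72 h, quadruplicate wells per concentration. MTT added for 4 h, formazan dissolved in acid 2-propanol, read at 570 nm (reference 630 nm). IC50 extrapolated from averaged absorbance curves.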

K562 = assay: The concentration required for inhibiting the growth of the human K562 chronic myeloid leukemia cells by 50%; assay type: functional, cell-based
Procedure, shortened: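 Drug exposure was […] in the dark, then cells were washed and plated at 10⁴ cells/well, eight wells per sample, and incubated 4 days. MTT was added for 5 h, formazan dissolved in DMSO and read at 550 nm.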

[1] = The concentration required for inhibiting the growth of the murine B16-F0 melanoma cells by 50%; assay type: functional; details: Mus musculus, B16F0; procedure, shortened: as §1
P815 = assay: The concentration required for inhibiting the growth of the murine P815 mastocytoma cells by 50%; assay type: functional, cell-based; details: Mus musculus
Procedure, shortened: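 P815 cells grown in DMEM with 10% FBS, HEPES, glutamine and pen/strep, seeded at 80 000 cells/well. Drug in DMSO/DMEM was added to final concentrations from 1.0 × 10^-12 to 1.0 × 10^-4 M, continuous for 72 h at 37 °C, 5% CO2, in quadruplicate. MTT was added for 4 h and solubilised in acid 2-propanol, read at 570/630 nm. IC50 was extrapolated from mean absorbance curves.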

Compound: COc1cc2cc(C(=O)Nc3cc(O)c4ccccc4c3CCCl)[nH]c2c(OC)c1OC
- IC50 (L1210): 55 nM
- IC50 (K562): 150 nM
- IC50 [1]: 27 nM
- IC50 (P815): 25 nM

Compound: COc1cc2cc(C(=O)N3CC(CCl)c4c3cc(O)c3ccccc43)[nH]c2c(OC)c1OC (stereo not drawn)
- IC50 (L1210): 8.4 nM
- IC50 (K562): 28 nM
- IC50 [1]: 78 nM

Compound: COC(=O)c1[nH]c2c(O)cc(NC(=O)c3cc4cc(OC)c(OC)c(OC)c4[nH]3)c(CCCl)c2c1C(=O)OC
- IC50 (L1210): 4200 nM
- IC50 (K562): 250 nM
- IC50 [1]: 6800 nM
- IC50 (P815): 5400 nM

- IC50 (L1210): 180 nM
Compound: COc1ccc(/C=C/C(=O)Nc2cc(N)c3ccccc3c2CCCl)c(OC)n1
- IC50 [1]: 62 nM
